Results as given in ChEMBL document CHEMBL1132594, “Discovery of 6-oxo-3-(2-phenylpyrazolo[1,5-a]pyridin-3-yl)-1(6H)- pyridazinebutanoic acid (FK 838): a novel non-xanthine adenosine A1 receptor antagonist with potent diuretic activity” (J Med Chem, 1999).
Converted amounts (≈) assume the structure as drawn.

Columns and labels:
Rattus norvegicus [1] = assay: Diuretic activity was measured in saline (20mL/kg, po)-loaded rat as potassium output at 3.2 mg/kg dose po; assay type: functional, organism-based; parameters: dose 3.2 mg/kg; settings: Urine
Method in brief: (§1)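 Male Sprague–Dawley rats, food withheld 18 h, saline-loaded (20 mL/kg po), then given compound orally as a suspension in 0.5% methyl cellulose; vehicle-dosed controls. Urine collected over 6 h for volume (mL/kg), Na+ and K+ output (μequiv/kg). n = 3 (n = 1 for some vehicle groups); means ± SEM, significance vs vehicle at p < 0.05 / p < 0.01.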

Rattus norvegicus [2] = assay: Diuretic activity was measured in saline (20mL/kg, po)-loaded rat as potassium output at 1 mg/kg dose po; assay type: functional, organism-based; parameters: dose 1 mg/kg; settings: Urine; method in brief: as §1
Adenosine receptor A1 [3] = molecular target: T1, Adenosine receptor A1 (Homo sapiens, UniProt P30542); assay: Adenosine A1 receptor binding using [3H]DPCPX in human cortical membranes; assay type: cell membranes
T1 sequence (P30542 whole entry): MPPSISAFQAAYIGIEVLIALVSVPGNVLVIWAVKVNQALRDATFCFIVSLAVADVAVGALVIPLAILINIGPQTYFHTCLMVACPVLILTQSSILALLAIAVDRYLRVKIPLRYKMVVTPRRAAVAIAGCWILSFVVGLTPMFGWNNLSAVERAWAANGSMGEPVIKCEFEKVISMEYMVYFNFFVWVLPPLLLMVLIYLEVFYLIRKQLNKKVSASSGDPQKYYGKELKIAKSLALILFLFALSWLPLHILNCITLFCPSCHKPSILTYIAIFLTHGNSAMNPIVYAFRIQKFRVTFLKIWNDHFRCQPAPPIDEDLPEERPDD

[4] = Oral bioavailability in rat (fasted); assay type: ADME, organism-based; settings: in vivo
Method in brief: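 Fasted rats given a single oral dose of compound suspended in 0.5% methyl cellulose solution, 3.2 or 10 mg/kg depending on compound, n = 3–4 per group.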

Rattus norvegicus [5] = assay: Diuretic activity was measured in saline (20mL/kg, po)-loaded rat as sodium output at 10 mg/kg dose po; assay type: functional, Urine; method in brief: as §1
Rattus norvegicus [6] = assay: Diuretic activity was measured in saline (20mL/kg, po)-loaded rat as sodium output at 3.2 mg/kg dose po; assay type: functional, Urine; method in brief: as §1
Rattus norvegicus [7] = assay: Diuretic activity was measured in saline (20mL/kg, po)-loaded rat as sodium output at 0.32 mg/kg dose po; assay type: functional, Urine; method in brief: as §1
[8] = solubility in water (ug/mL) at 37 degree C.; assay type: physicochemical; settings: read-out: S
Method in brief: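 Aqueous solubility measured in water at 37 °C; sodium salt form used for one compound.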

Rattus norvegicus [9] = assay: Diuretic activity was measured in saline (20mL/kg, po)-loaded rat as potassium output at 10 mg/kg dose po; assay type: functional, organism-based; parameters: dose 10 mg/kg; settings: Urine; method in brief: as §1
Rattus norvegicus [10] = assay: Diuretic activity was measured in saline (20mL/kg, po)-loaded rat as urine volume collected for 6 hr at 10 mg/kg dose po; assay type: functional; method in brief: as §1
Rattus norvegicus [11] = assay: Diuretic activity was measured in saline (20mL/kg, po)-loaded rat as urine volume collected for 6 hr at 0.32 mg/kg dose po; assay type: functional; method in brief: as §1
Adenosine receptor A1 [12] = molecular target: T2, Adenosine receptor A1 (Rattus norvegicus, UniProt P25099); assay: Adenosine A1 receptor binding using [3H][…] in rat cortical membranes; assay type: cell membranes
T2 sequence (P25099 whole entry): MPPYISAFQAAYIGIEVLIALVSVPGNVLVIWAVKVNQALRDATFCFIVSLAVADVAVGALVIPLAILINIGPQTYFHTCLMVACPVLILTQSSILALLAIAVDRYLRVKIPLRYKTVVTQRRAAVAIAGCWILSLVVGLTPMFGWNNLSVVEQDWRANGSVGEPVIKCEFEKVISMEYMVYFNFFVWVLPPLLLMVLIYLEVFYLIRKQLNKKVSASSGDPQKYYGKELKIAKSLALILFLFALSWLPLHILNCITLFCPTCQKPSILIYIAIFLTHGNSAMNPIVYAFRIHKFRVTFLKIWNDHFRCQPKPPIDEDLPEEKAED
Method in brief: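 Displacement of [3H]DPCPX binding in rat cortical membranes. Values are means ± 95% confidence limits from at least three independent experiments.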

Rattus norvegicus [13] = assay: Diuretic activity was measured in saline (20mL/kg, po)-loaded rat as urine volume collected for 6 h at 3.2 mg/kg dose po; assay type: functional; method in brief: as §1
Rattus norvegicus [14] = assay: Diuretic activity was measured in saline (20mL/kg, po)-loaded rat as sodium output at 1 mg/kg dose po; assay type: functional, Urine; method in brief: as §1
Rattus norvegicus [15] = assay: Diuretic activity was measured in saline (20mL/kg, po)-loaded rat as urine volume collected for 6 hr at 1 mg/kg dose po; assay type: functional; method in brief: as §1
Adenosine receptor A1 [16] = molecular target: T2, Adenosine receptor A1; assay: Adenosine A1 receptor using [3H][…] in rat cortical membranes; assay type: cell membranes
[17] = molecular target: T3, Adenosine receptor A1 (Rattus norvegicus) (UniProt P25099)
T3 sequence (whole entry): T2 sequence (P25099 whole entry)

Rattus norvegicus [18] = assay: Diuretic activity was measured in saline (20mL/kg, po)-loaded rat as sodium output at 0.1 mg/kg dose po; assay type: functional, Urine; method in brief: as §1
Rattus norvegicus [19] = assay: Diuretic activity was measured in saline (20mL/kg, po)-loaded rat as sodium output at 0.032 mg/kg dose po; assay type: functional, Urine; method in brief: as §1
Rattus norvegicus [20] = assay: Diuretic activity was measured in saline (20mL/kg, po)-loaded rat as urine volume collected for 6 hr at 0.032 mg/kg dose po; assay type: functional; method in brief: as §1
Rattus norvegicus [21] = assay: Diuretic activity was measured in saline (20mL/kg, po)-loaded rat as urine volume collected for 6 hr at 0.1 mg/kg dose po; assay type: functional; method in brief: as §1
Adenosine A2 receptor = Adenosine A2 receptor (Rattus norvegicus, UniProt P29276+P30543); assay: Adenosine A2 receptor binding using [3H]CGS-21680 in rat striatal membranes; assay type: cell membranes, Striatum, Membrane
Method in brief: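 Radioligand displacement of [3H]CGS 21680 from rat striatal membranes. Values are means ± 95% confidence limits from at least three independent experiments.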

Row | SMILES | K (Rattus norvegicus [2]) [u equiv kg-1] | Na (Rattus norvegicus [5]) [u equiv kg-1] | K (Rattus norvegicus [9]) [u equiv kg-1] | Urine volume (Rattus norvegicus [10]) [mL/kg] | Na (Rattus norvegicus [14]) [u equiv kg-1] | further results
1 | O=C(/C=C/c1c(-c2ccccc2)nn2ccccc12)N1CCCC[C@@H]1CCO [FK453] | 833 | 5820 | 1070 | 44.4 | 3290 | K (Rattus norvegicus [1]): 831 u equiv kg-1; Ki (Adenosine receptor A1 [3]): 490 pM; bioavailability [4]: 8.8%; Na (Rattus norvegicus [6]): 4110 u equiv kg-1; Na (Rattus norvegicus [7]): 2350 u equiv kg-1; solubility [8]: 11.9 µg/mL (≈ 0.0317 mM); Urine volume (Rattus norvegicus [11]): 18 mL/kg; Ki (Adenosine receptor A1 [12]): 490 pM; Urine volume (Rattus norvegicus [13]): 31.9 mL/kg; Urine volume (Rattus norvegicus [15]): 24.6 mL/kg
2 | O=C(O)CCCCn1nc(-c2c(-c3ccccc3)nn3ccccc23)ccc1=O | – | 4510 | 977 | 36.3 | – | –
3 | c1ccc(-c2nn3ccccc3c2-c2ccncc2)cc1 | – | 5110 | 975 | 34.2 | – | –
4 | c1ccc(-c2nn3ccccc3c2-c2ccnnc2)cc1 | 569 | 5110 | 907 | 38 | 2800 | K (Rattus norvegicus [1]): 667 u equiv kg-1; Na (Rattus norvegicus [6]): 3770 u equiv kg-1; Urine volume (Rattus norvegicus [13]): 29.5 mL/kg; Urine volume (Rattus norvegicus [15]): 23.8 mL/kg
5 | Oc1ccc(-c2c(-c3ccccc3)nn3ccccc23)nn1 | – | 4640 | 826 | 33.3 | – | –
6 | O=c1ccc(-c2c(-c3ccccc3)nn3ccccc23)nn1CCCO | – | 5160 | 964 | 37.9 | – | –
7 | O=c1ccc(-c2c(-c3ccccc3)nn3ccccc23)nn1CCO | – | 5930 | 942 | 40.4 | – | –
8 | Cn1nc(-c2c(-c3ccccc3)nn3ccccc23)ccc1=O | – | 4870 | 891 | 30 | – | –
9 | O=C(O)CCCn1nc(-c2c(-c3ccccc3)nn3ccccc23)ccc1=O | 967 | 5680 | 1150 | – | 5260 | Ki (Adenosine receptor A1 [16]): 6610 pM; Urine volume [17]: 26.4 mL/kg; Na (Rattus norvegicus [18]): 3860 u equiv kg-1; Na (Rattus norvegicus [19]): 2390 u equiv kg-1; Urine volume (Rattus norvegicus [20]): 15.6 mL/kg; bioavailability [4]: 78%; Urine volume (Rattus norvegicus [21]): 26.4 mL/kg; solubility [8]: 10000 µg/mL (≈ 26.7 mM); UV (Rattus norvegicus [10]): 38.6 mL/kg; Log Ki (Adenosine A2 receptor): -5.92
10 | O=C(O)CCn1nc(-c2c(-c3ccccc3)nn3ccccc23)ccc1=O | 790 | 5260 | 901 | 31.4 | 3350 | K (Rattus norvegicus [1]): 904 u equiv kg-1; Na (Rattus norvegicus [6]): 4860 u equiv kg-1; Urine volume (Rattus norvegicus [13]): 28.1 mL/kg; Urine volume (Rattus norvegicus [15]): 19.1 mL/kg
11 | CCCn1nc(-c2c(-c3ccccc3)nn3ccccc23)ccc1=O | – | 5510 | 972 | 36.8 | – | –
